Experimental data taken from ChEMBL document CHEMBL3244193, “Design of species- or isozyme-specific enzyme inhibitors. 3. Species and isozymic differences between mammalian and bacterial adenylate kinases in substituent tolerance in an enzyme-substrate complex” (J Med Chem, 1979).

Experiments:
[1] = substrate: CCSc1nc2c(N)ncnc2n1[C@@H]1O[C@H](COP(=O)(O)OP(=O)(O)OP(=O)(O)O)[C@@H](O)[C@H]1O; assay: (§1) Activity of Sprague-Dawley rat liver adenylate kinase 3 by Lineweaver-Burk plot analysis relative to ATP
Procedure, shortened: (§2)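 Substrate kinetics in a pyruvate kinase/lactate dehydrogenase-coupled assay: 0.1 M Tris-HCl pH 7.6, 2 mM MgSO4, 0.12 M KCl, 0.3 mM PEP, 0.38 mM NADH, 0.25 mM AMP. A340 change over 5 min at 23 °C. Derivatives screened first at ca. 0.8 mM. Five or more substrate levels; KM and Vmax (relative to ATP) taken from linear Lineweaver-Burk plots.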

[2] = substrate: CSc1nc2c(N)ncnc2n1[C@@H]1O[C@H](COP(=O)(O)OP(=O)(O)OP(=O)(O)O)[C@@H](O)[C@H]1O; assay: as §1; procedure, shortened: as §2
[3] = substrate: Nc1ncnc2c1ncn2[C@@H]1O[C@H](COP(=O)(O)OP(=O)(O)OP(=O)(O)O)[C@@H](O)[C@H]1O; assay: as §1; procedure, shortened: as §2
[4] = substrate: O=C(CI)NCCCCCNc1ncnc2c1ncn2[C@@H]1O[C@H](COP(=O)(O)OP(=O)(O)OP(=O)(O)O)[C@@H](O)[C@H]1O; assay: as §1; procedure, shortened: as §2
[5] = substrate: Nc1ncnc2c1nc(SCCO)n2[C@@H]1O[C@H](COP(=O)(O)OP(=O)(O)OP(=O)(O)O)[C@@H](O)[C@H]1O; assay: as §1; procedure, shortened: as §2
[6] = substrate: CCCSc1nc2c(N)ncnc2n1[C@@H]1O[C@H](COP(=O)(O)OP(=O)(O)OP(=O)(O)O)[C@@H](O)[C@H]1O; assay: as §1; procedure, shortened: as §2
[7] = substrate: CCSc1nc2c(N)ncnc2n1[C@@H]1O[C@H](COP(=O)(O)OP(=O)(O)OP(=O)(O)O)[C@@H](O)[C@H]1O; assay: (§3) Activity of Sprague-Dawley rat liver adenylate kinase 3 by Lineweaver-Burk plot analysis; procedure, shortened: as §2
[8] = substrate: CSc1nc2c(N)ncnc2n1[C@@H]1O[C@H](COP(=O)(O)OP(=O)(O)OP(=O)(O)O)[C@@H](O)[C@H]1O; assay: as §3; procedure, shortened: as §2
[9] = substrate: Nc1ncnc2c1ncn2[C@@H]1O[C@H](COP(=O)(O)OP(=O)(O)OP(=O)(O)O)[C@@H](O)[C@H]1O; assay: as §3; procedure, shortened: as §2
[10] = substrate: O=C(CI)NCCCCCNc1ncnc2c1ncn2[C@@H]1O[C@H](COP(=O)(O)OP(=O)(O)OP(=O)(O)O)[C@@H](O)[C@H]1O; assay: as §3; procedure, shortened: as §2
[11] = substrate: Nc1ncnc2c1nc(SCCO)n2[C@@H]1O[C@H](COP(=O)(O)OP(=O)(O)OP(=O)(O)O)[C@@H](O)[C@H]1O; assay: as §3; procedure, shortened: as §2
[12] = substrate: CCCSc1nc2c(N)ncnc2n1[C@@H]1O[C@H](COP(=O)(O)OP(=O)(O)OP(=O)(O)O)[C@@H](O)[C@H]1O; assay: as §3; procedure, shortened: as §2
[13] = substrate: CSc1nc2c(N)ncnc2n1[C@@H]1O[C@H](COP(=O)(O)OP(=O)(O)OP(=O)(O)O)[C@@H](O)[C@H]1O; assay: (§4) Activity of Sprague-Dawley rat muscle adenylate kinase by Lineweaver-Burk plot analysis relative to ATP; procedure, shortened: as §2
[14] = substrate: Nc1ncnc2c1ncn2[C@@H]1O[C@H](COP(=O)(O)OP(=O)(O)OP(=O)(O)O)[C@@H](O)[C@H]1O; assay: as §4; procedure, shortened: as §2
[15] = substrate: O=C(CI)NCCCCCNc1ncnc2c1ncn2[C@@H]1O[C@H](COP(=O)(O)OP(=O)(O)OP(=O)(O)O)[C@@H](O)[C@H]1O; assay: as §4; procedure, shortened: as §2
[16] = substrate: CCCSc1nc2c(N)ncnc2n1[C@@H]1O[C@H](COP(=O)(O)OP(=O)(O)OP(=O)(O)O)[C@@H](O)[C@H]1O; assay: as §4; procedure, shortened: as §2
[17] = substrate: Nc1ncnc2c1ncn2[C@@H]1O[C@H](COP(=O)(O)OP(=O)(O)OP(=O)(O)O)[C@@H](O)[C@H]1O; settings: Rattus norvegicus; Sprague-Dawley

| Protein | Vmax [1] | Vmax [2] | Vmax [3] | Vmax [4] | Vmax [5] | Vmax [6] | Km [7] | Km [8] | Km [9] | Km [10] | Km [11] | Km [12] | Vmax [13] | Vmax [14] | Vmax [15] | Vmax [16] | Km [17] |
| --- | --- | --- | --- | --- | --- | --- | --- | --- | --- | --- | --- | --- | --- | --- | --- | --- | --- |
| GTP:AMP phosphotransferase AK3, mitochondrial (Rattus norvegicus), P29411 (protein) MGASGRLLRAVIMGAPGSGKGTGSSRITKHFELKHLSSGDLLRQNMLQGTEIAVLAKSFIDQGKLIPDDDMTRLALHELKNLTQCSWLLDGFPRTLPQAEALDRVYQIDTVINLNVPFEVIKLRLTARWIHPASGRVYNIEFNPPKTVGIDDLTGEPLIQREDDKPETVIKRLKAYEAQTEPVLQYYQKKGVLETFSGTETNKIRPHVYSFLQMKVPETIQKASVTP | 11.4% | 8.3% | 100% | 8.9% | 12.5% | 10.4% | 70 µM | 150 µM | 90 µM | 400 µM | 120 µM | 40 µM |  |  |  |  |  |
| Adenylate kinase isoenzyme 1 (Rattus norvegicus), P39069 (protein) MEDKLKKAKIIFVVGGPGSGKGTQCEKIVQKYGYTHLSTGDLLRAEVSSGSSRGKMLSSIMEKGELVPLETVLDMLRDAMLAKVDSSNGFLIDGYPREVKQGEEFERKIAQPTLLLYVDAGPETMTQRLLKRGETSGRVDDNEETIKKRLETYYKATEPVISFYDKRGIVRKVNAEGSVDTVFSQVCTYLDSLK |  |  |  |  |  |  |  |  |  |  |  |  | 0% | 100% | 0% | 0% | 650 µM |
